# Assay outcomes deposited in PubChem by several laboratories.
# ABCG2 block: ABCG2 efflux pump inhibitors, primary screen, multiplex with ABCB1, IgMXP3 cells, flow cytometry; Broad substrate specificity ATP-binding cassette transporter ABCG2 (Homo sapiens), Q9UNQ0; JC-1 efflux; actives 0.1% (n = 190,000); inhibition, % at 6.6 µM;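 active = inhibition above 80%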;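 note: 0% = DMSO and 100% = nicardipine control wells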
#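 Test system: IgMXP3 (ABCG2) plus far-red-tagged CCRF-Adr (ABCB1) cells / Amount: 3 million cells/mL in well / Reagent: JC-1 transporter substrate / Timing: 10 min compound exposure, 25 °C / Signal: flow cytometry, 530 nm JC-1 signal / Read-out: percent efflux inhibition, scaled nicardipine 100% to DMSO 0% / Benchmarks: nicardipine as high control, DMSO as low control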
# PKD1 inh: inhibitors of human PKD1 kinase, biochemical, fluorescence polarization | PKD1 kinase fluorescence polarization assay | inhibition, % (test concentration not listed) | actives 0.056% (n = 200,000)
# Target sequence (Q15139 whole entry, looked up): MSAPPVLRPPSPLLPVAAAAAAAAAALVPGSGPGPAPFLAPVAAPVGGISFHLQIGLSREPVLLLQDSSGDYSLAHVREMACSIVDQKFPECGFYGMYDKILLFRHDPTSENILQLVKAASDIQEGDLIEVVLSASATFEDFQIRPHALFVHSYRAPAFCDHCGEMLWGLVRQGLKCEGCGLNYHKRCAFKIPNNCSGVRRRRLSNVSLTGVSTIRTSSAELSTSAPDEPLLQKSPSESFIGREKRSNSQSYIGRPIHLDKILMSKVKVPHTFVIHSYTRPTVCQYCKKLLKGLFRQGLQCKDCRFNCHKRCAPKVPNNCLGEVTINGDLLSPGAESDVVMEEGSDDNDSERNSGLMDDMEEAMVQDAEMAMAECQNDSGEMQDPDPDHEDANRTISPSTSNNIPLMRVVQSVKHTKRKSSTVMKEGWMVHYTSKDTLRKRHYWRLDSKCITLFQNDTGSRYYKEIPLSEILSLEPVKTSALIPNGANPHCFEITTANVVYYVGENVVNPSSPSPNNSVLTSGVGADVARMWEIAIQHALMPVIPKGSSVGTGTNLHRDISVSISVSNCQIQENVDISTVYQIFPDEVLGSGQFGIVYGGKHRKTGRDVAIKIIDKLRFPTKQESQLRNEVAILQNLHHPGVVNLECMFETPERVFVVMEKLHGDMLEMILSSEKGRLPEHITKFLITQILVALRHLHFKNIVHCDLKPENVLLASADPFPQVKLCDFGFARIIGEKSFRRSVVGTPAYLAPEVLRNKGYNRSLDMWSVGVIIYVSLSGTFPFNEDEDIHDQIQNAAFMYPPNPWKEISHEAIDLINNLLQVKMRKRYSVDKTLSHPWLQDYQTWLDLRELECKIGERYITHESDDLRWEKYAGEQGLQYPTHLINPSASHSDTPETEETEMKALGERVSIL
# GSH fluor: compound fluorescence on glutathione beads, profiling panel, artefact control, biophysical, 488/530 nm, flow cytometry. GSH beads flow cytometry, compound fluorescence 488/530 nm; stronger effect = higher value. actives 0.25% (n = 190,000). fluorescence (KMESF) at 10 µM; in the data active = fluorescence above about 89;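 note: glutathione beads carrying GST-tagged Bcl family fusion proteins plus one bare bead set; values are compound well signal with DMSO vehicle wells as background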
# Avidin bead fluor: green autofluorescence of compounds with avidin beads – biophysical, 488/530 nm, flow cytometry, artefact control, profiling panel; compound fluorescence 488/530 nm; stronger effect = higher value; fluorescence (KMESF) at 10 µM; actives 0.38% (n = 220,000); in the data active = fluorescence above about 47
# ABCB1 inh: ABCB1 efflux pump inhibitors, primary screen, cell-based, multiplex, flow cytometry, ABCG2 counter-screen | CCRF-Adr cells, JC-1 efflux | actives 0.067% (n = 190,000) | inhibition, % at 6.6 µM | AID 1326, 2008; in the data active = inhibition above about 40%;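 note: 0% = vehicle and 100% = reference inhibitor; higher value means more JC-1 retained so stronger ABCB1 efflux block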
# Lmaj promast: Leishmania major promastigote growth inhibition, primary screen; Leishmania major promastigotes, resazurin fluorescence viability; inhibition, % at 10 µM; actives 9% (n = 200,000); AID 1063, 2008;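 note: promastigotes grown with compound for 44 hours at 28 °C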
# Active calls of the source: *; . = no result given. Only a selection was taken, and hits are over-represented in it overall. Cut-off read from the data, not from the text of the source, unless noted: active = inhibition above about 50%; inactive = the rest.
SMILES,ABCG2 block,PKD1 inh,GSH fluor,Avidin bead fluor,ABCB1 inh,Lmaj promast
CC(C)(C)NC(=O)C(Cc1ccccc1)NS(=O)(=O)c1cccc2nsnc12 (centres undefined),0,-5,23,12,0,3
COc1ccc(C2C3=C(CC(C)(C)CC3=O)Oc3ncn(Cc4ccccc4)c(=N)c32)cc1 (centres undefined),5,4,11,15,4,63*
COc1cc(S(=O)(=O)N2CCOCC2)ccc1NC(=O)COC(=O)CC12CC3CC(CC(C3)C1)C2,3,3,24,23,1,100*
CC(=O)n1cc([C@@H]2C=C(C(=O)N3CCN(Cc4ccccc4)CC3)O[C@H](OCc3ccc(CO)cc3)C2)c2ccccc21,11,-1,20,6,15,97*
CC1(C)CC(=O)C2=C(C1)NC1=C(C(=O)c3ccccc31)C2c1ccc(Cl)cc1 (centres undefined),-6,1,16,2,1,60*
CC(C)(C)CC(=O)NC(=S)NCCc1ccccc1,11,0,26,7,2,90*
O=C(Nc1ccccc1N1CCCCC1)c1ccc(Cl)c([N+](=O)[O-])c1,7,-4,13,8,1,17
COc1ccc(NC(=S)N(CCN(C)C)C(C)c2ccco2)cc1Cl (centres undefined),1,-11,152*,28,3,67*
CN(C)CCCN(Cc1ccccc1)C(=S)NCc1ccccc1,2,-1,15,9,0,86*
CCC(=O)N/N=C(\C)CC(=O)Nc1ccc2c(c1)OCCO2,-1,-2,8,13,0,2
COc1ccc(/C(C)=N/N=C2/NC(=O)CC(C(=O)O)S2)cc1 (centres undefined),-4,-8,12,10,0,-7
CC1COC(=O)C(NNc2ccc(Cl)c(Cl)c2)=N1 (centres undefined),5,7,11,9,1,100*
Cc1[nH][nH]c(=O)c1C(c1c(C)[nH][nH]c1=O)c1cn(Cc2ccc(Cl)c(Cl)c2)c2ccccc12,2,10,19,11,0,99*
C/C(=N\NC(=O)c1cc(-c2ccncc2)nc2ccccc12)c1ccc(N2CCOCC2)cc1,14,-7,14,13,2,97*
c1ccc(-n2ncc3c(NCCN4CCCCC4)ncnc32)cc1,5,-11,15,6,0,98*
Cc1ccc(NC(=S)NCC23C=CC(O2)C2C(=O)N(c4ccc(C)cc4)C(=O)C23)cc1 (centres undefined),27,-6,4,15,8,92*
COc1cccc(Nc2nnc(SCC3CCCCO3)s2)c1 (centres undefined),20,3,70,17,2,18
CCc1nnc(NC(=O)C2CCCN2C(=O)NC2CCCCC2)s1 (centres undefined),-1,-6,262*,8,0,-9
CCCCOc1ccc(C(=O)N/C(=C\c2ccc(OC)cc2)C(=O)OCc2ccco2)cc1,5,8,44,13,1,96*
CN(C)c1ncc(CN2CCC(CO)(CCCc3ccccc3)CC2)s1,.,.,.,6,.,.
CC(C)CNC(C(=O)Nc1ccc([N+](=O)[O-])cc1Br)c1ccccc1 (centres undefined),31,-10,19,6,3,79*
CCC(=O)Nc1ccc(/C(C)=N/NC(=O)c2c(-c3ccccc3Cl)noc2C)cc1,4,11,7,3,0,96*
Cc1ccc(-c2nn(-c3ccccc3)cc2CSC(=N)N)cc1,4,-10,31,9,1,100*
CSc1oc(-c2cccs2)nc1S(=O)(=O)c1ccccc1,.,.,.,7,.,.
CCN(CC)S(=O)(=O)c1ccc(N2CCOCC2)c(NC(=O)CC(C)(C)C)c1,.,.,.,6,.,.
SMILES,ABCG2 block,PKD1 inh,GSH fluor,Avidin bead fluor,ABCB1 inh,Lmaj promast
CSc1ccc(/C=C(\C#N)C(=O)Nc2cccc(C)c2)cc1,18,4,14,7,0,30
CC(=O)c1sc(N/N=C2\CC3CCC2(C)C3(C)C)nc1C (centres undefined),13,0,13,11,0,83*
Cc1onc(-c2ccccc2)c1C(=O)Nc1ccccc1N1CCOCC1,2,-2,15,12,1,69*
Cc1cc2[nH]c3c(c[n+](C)c4ccccc34)c2cc1C,1,-4,7,7,0,100*
CCc1c(C)sc(NC(=O)CC#N)c1C#N,0,-12,11,32,0,66*
CC(C)CC(=O)N1CCC(N2CCN(c3ccccc3)CC2)CC1,0,-5,19,31,0,90*
CC(C)(C)NC(=O)Cn1c(=O)n(CC(=O)NC(C)(C)C)c2ccccc21,1,-2,14,12,0,-1
OCC1(Cc2ccccc2)CCN(Cc2ccc(C(F)(F)F)cc2)CC1,2,-3,10,3,1,81*
Cc1nn(-c2ccc(F)cc2)c(Cl)c1/C=N/NC(=O)c1cccc(S(=O)(=O)N2CCCC2)c1,15,-12,8,11,1,55*
Cn1cc(/C=C2\SC(=O)N(c3ccccc3)C2=O)c2ccccc21,24,-1,11,25,0,-5
O=C(NNC(=O)c1cc(-c2ccccc2)nc2ccccc12)Nc1cccc(Cl)c1,-1,5,14,6,0,99*
O=C(O)CCC(=O)Nc1ccc(Sc2ccc([N+](=O)[O-])cc2)cc1,5,-5,7,12,1,51*
CCN(C(=O)COc1cc(=O)n(C)c2ccccc12)c1cccc(Cl)c1,5,-6,16,14,2,62*
CCOc1ccc(Br)cc1/C(C)=N\NC1=NCCN1,3,-1,13,12,0,95*
CC1=NNC(=O)C1C(c1ccccc1)C1C(=O)NN=C1C (centres undefined),0,-4,9,25,2,13
Cc1ccc(N2C(=O)N(CC(=O)C(C)(C)C)c3ccccc3S2(=O)=O)cc1,-1,-7,7,21,0,-1
CN(CCNC(=O)c1cc2c(=O)n(C)c3ccccc3c2n1C)Cc1ccccc1,-1,6,14,5,2,69*
Cc1ccc2[nH]cc(C(=O)CN3CCN(C)CC3)c2c1,1,-13,17,35,0,6
O=C1/C(=C/C=C/c2ccccc2)Oc2c1ccc(O)c2CN1CCN(CCO)CC1,.,.,.,7,.,.
Cc1nnc(SCC(=O)NNC(=O)c2ccc(Br)cc2)n1C,15,-1,13,10,3,-1
